Source: PubChem BioAssay
This is a sample that favours compounds with a hit; in the whole collection about 9.8% have one here.
L major viab: inhibitors of Leishmania major promastigote growth; inhibition, % at 10 µM; Leishmania major promastigotes, resazurin fluorescence viability; hit rate 9% among 200,000; in the data active = inhibition above about 50%;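 also: promastigotes grown with compound for 44 hours at 28 °C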
Rad51 HR inh: Rad51 (human) homologous recombination inhibition; Q06609; hRad51 DNA strand exchange, fluorescence dequenching; inhibition, % at 10 µM; hit rate 0.085% among 200,000;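 active = inhibition above 40% at the single screening dose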;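 also: 0% = DMSO control wells and 100% = blanks with heterologous ssDNA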
Target sequence (Q06609 whole entry, looked up): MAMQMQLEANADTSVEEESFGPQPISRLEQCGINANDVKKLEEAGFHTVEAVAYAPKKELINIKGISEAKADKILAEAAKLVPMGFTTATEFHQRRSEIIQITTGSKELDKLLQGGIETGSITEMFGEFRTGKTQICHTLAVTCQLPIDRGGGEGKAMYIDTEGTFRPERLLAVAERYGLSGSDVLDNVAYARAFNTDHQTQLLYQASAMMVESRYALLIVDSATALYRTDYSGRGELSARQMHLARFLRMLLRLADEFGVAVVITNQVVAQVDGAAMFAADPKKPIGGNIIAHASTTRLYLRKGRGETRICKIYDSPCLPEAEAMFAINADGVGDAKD
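material = hRad51 filaments on single-stranded DNA | reagent = Donor/quencher-labelled 47-bp dsDNA substrate | compound = 10 µM final, single point | schedule = strand-exchange reaction 15 min at room temperature | measured by = fluorescein emission 520 nm, excitation 485 nm | read-out basis = % inhibition versus plate control and blank means | benchmarks = plate controls and plate blanks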
Calpain2 inh: calpain II (pig) inhibition; purified calpain II, fluorogenic peptide substrate, 30 min; inhibition, % at 16 µM; hit rate 0.37% among 220,000; AID 1236;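 active = inhibition above about 50%, limit read from the data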
PMI act hi M6P: activators of human phosphomannose isomerase at near-saturating mannose 6-phosphate | activation factor at 20 µM | P34949 | hit rate 0.34% among 190,000 | coupled PMI enzyme assay, resazurin fluorescence, 20 min; active compounds read high; 1 = untreated enzyme, 0 = substrate-free blank;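 active = activation factor of 2 or more at 20 µM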
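Test system: human phosphomannose isomerase with PGI, G6PDH, diaphorase coupling enzymes / Doses: 20 µM compound, 1% DMSO / Times: enzyme reaction with compound 20 min at room temperature / Measured by: Diaphorase-driven resazurin-to-resorufin fluorescence, excitation 544, emission 590 nm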
WT yeast gro inh: growth inhibition of WT yeast, mitochondrial fusion screen | mitochondrial fusion phenotypic screen, WT strain | inhibition, % at 10 µM | hit rate 2.1% among 190,000; in the data active = inhibition above about 58%; tested in S. cerevisiae
PMI act: increases human mannose-6-phosphate isomerase activity. P34949. purified human PMI, coupled resazurin fluorescence, 20 min; active compounds read high; 1 = vehicle control, 0 substrate-free wells. activation factor at 20 µM. hit rate 0.005% among 190,000;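 active = activation factor of 2 or more at 20 µM, relative to plate controls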
Starred values were filed as active, the others as inactive.

How did CN(C(=O)c1ccc(C#N)cc1)c1nnc(-c2cnccn2)s1 do in these assays?
Rad51 HR inh: -3.1; Calpain2 inh: -30.1

Results for CCCOc1ccc(OCCN2CCCC(C)C2)cc1 (centres undefined) ?
L major viab: 95.7*; Rad51 HR inh: 22.4; Calpain2 inh: 50.0*; PMI act hi M6P: 0.9; WT yeast gro inh: 10.7; PMI act: 1

Results for O=C1CN(/N=C/c2ccc([N+](=O)[O-])o2)C(=O)N1 ?
L major viab: 95.2*; Rad51 HR inh: -4.7; Calpain2 inh: 16.7; PMI act hi M6P: 1; WT yeast gro inh: 3.2; PMI act: 1.1

Results for CC/C(=C/c1sc2ccc(C)cc2[n+]1CCCS(=O)(=O)[O-])SC ?
L major viab: 17.0; Rad51 HR inh: -1.3; Calpain2 inh: 2.8; PMI act hi M6P: 2.7*; WT yeast gro inh: 1.1; PMI act: 1.9

Results for COc1ccc(C2Nc3ccccc3C(=O)N2O)cc1OC (centres undefined) ?
L major viab: -1.6; Calpain2 inh: -36.5; PMI act hi M6P: 1.2; WT yeast gro inh: 21.7; PMI act: 1.2

How did O=S(=O)(c1ccc(F)cc1)N1CCN(Cc2ccccn2)CC1 do in these assays?
L major viab: -4.4; Rad51 HR inh: 0.0; Calpain2 inh: -0.7; PMI act hi M6P: 1; WT yeast gro inh: -10.6; PMI act: 1

Results for Cc1nn(Cc2ccccc2)c(Cl)c1C(=O)NCc1ccco1 ?
L major viab: -7.1; Rad51 HR inh: -4.3; Calpain2 inh: -14.4; PMI act hi M6P: 0.9; WT yeast gro inh: 1.7; PMI act: 1

How did Cc1ccc(S(=O)(=O)c2c(N)n(CCN3CCOCC3)c3nc4ccccc4nc23)cc1C do in these assays?
L major viab: -2.6; Rad51 HR inh: -5.3; Calpain2 inh: -173.2; PMI act hi M6P: 1; WT yeast gro inh: 6.8; PMI act: 1.1

Results for Cn1c(=O)c2c(nc(CN3CCc4ccccc4C3)n2CCCO)n(C)c1=O ?
L major viab: 0.7; Rad51 HR inh: 2.5; Calpain2 inh: -28.0; PMI act hi M6P: 2.2*; WT yeast gro inh: -5.2; PMI act: 1.8

What do the screens show for `CCCCOc1ncnc2c1[nH]c1ccccc12`?
L major viab: 57.2*; Rad51 HR inh: 2.1; Calpain2 inh: -71.7; PMI act hi M6P: 0.9; WT yeast gro inh: 1.4; PMI act: 1.1

How did CCCc1cc(NC(=O)CCl)n(-c2ccccc2)n1 do in these assays?
L major viab: 51.2*; Rad51 HR inh: -15.9; Calpain2 inh: 14.7; PMI act hi M6P: 1; WT yeast gro inh: -13.0; PMI act: 1

How did COc1ccc(C(=O)c2ccc([N+](=O)[O-])cc2Cl)cc1 do in these assays?
L major viab: 8.5; Rad51 HR inh: -4.3; Calpain2 inh: 11.5; PMI act hi M6P: 1; WT yeast gro inh: 1.8; PMI act: 1

What do the screens show for `Cc1ccc(S(=O)(=O)c2c(C)cc(C)nc2Cl)c(C)c1`?
L major viab: 100.5*; Rad51 HR inh: 0.2; Calpain2 inh: 8.9; PMI act hi M6P: 0.9; WT yeast gro inh: 4.6; PMI act: 0.9

How did Cc1ccc(Oc2ncccc2C(=O)NC2CCSC2=O)cc1 (centres undefined) do in these assays?
L major viab: 1.8; Rad51 HR inh: -5.2; Calpain2 inh: -22.0; PMI act hi M6P: 1.1; WT yeast gro inh: -9.2; PMI act: 1.1

What do the screens show for `COc1ccc(C(C(=O)OC(C)CN(C)C)c2ccccc2)cc1` (centres undefined)?
L major viab: -6.3; Rad51 HR inh: 5.3; Calpain2 inh: -14.1; PMI act hi M6P: 1; WT yeast gro inh: 2.8; PMI act: 0.9

What do the screens show for `COc1cccc(C(=O)N2CCN=C2SC)c1`?
L major viab: -4.8; Rad51 HR inh: -3.5; Calpain2 inh: -14.3; PMI act hi M6P: 1; WT yeast gro inh: -12.5; PMI act: 1.1

Results for CCOc1ccccc1/C=C/C(=O)c1ccc(Cl)cc1 ?
L major viab: 77.8*; Rad51 HR inh: 19.2; Calpain2 inh: 26.4; PMI act hi M6P: 0.9; WT yeast gro inh: 19.4; PMI act: 0.8

How did S=C1SCN(Cc2ccccn2)CN1Cc1ccco1 do in these assays?
L major viab: 79.9*; Calpain2 inh: -33.3; PMI act hi M6P: 0.7; WT yeast gro inh: 18.9; PMI act: 0.6
